We go through 2 molecules from paper PMC3794531 (Biomolecules & Therapeutics, 2012).

pEC50: −log10 of the molar value. A value given as a limit tells only on which side of the number the result lay.

For data set [1], the system named is MCF7 cells. Briefly: MTT cytotoxicity test in MCF7 cells. The following applies: Homo sapiens, MCF7, 72 h. The class given is cell-based. The essentials: (§1)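 Cells were grown in DMEM with 10% FBS, 100 unit/ml penicillin and 0.1 mg/ml streptomycin at 37℃ and 5% CO2, and split near 80% confluency. They were seeded at 1×10^5 cells/well and cultured 24 h to ~80% confluency, then exposed to test compound for 72 h. MTT (0.5 mg/ml in serum-free medium) was added for 2 h, and absorbance was read at 540 nm. Data are mean ± SD.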

For data set [2], the system named is CT26. In words: MTT cytotoxicity test in CT26 cells. The data set is classed as cell-based. A digest of the protocol:
as §1
In general terms: Formazan colour is commonly taken as a measure of viable cells.

For data set [3], the system named is HT29. In words: MTT cytotoxicity test in HT29 cells. Particulars: Homo sapiens, HT-29, 72 h. The data set is classed as cell-based. A digest of the protocol:
as §1

The test system of data set [4] is colon cancer-induced mice. Briefly: In vivo survival test in colon cancer-induced mice. The following applies: intravenous, n=4. The essentials: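 Mice were anesthetized and the cecum exteriorized by laparotomy. CT26 cells (1×10^6 in 50 μl) were injected into the cecal wall, then the gut was returned and the incision closed (surgical orthotopic implantation). Test compounds were given intravenously, and survival was followed over the experimental period.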

Data set [5] in a line: Proportion of total lactone form in PBS, MCF7 cell lysates and rat plasma. The data set is classed as in vitro ADME. The following applies: 37℃. The essentials: (§2)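 Test compound (5 μM) was incubated at 37℃ in PBS, rat plasma, or MCF7 lysate. Lysate was prepared by adding PMSF, sonicating 10 sec, and centrifuging at 4℃ and 13,200 rpm for 15 min. Samples taken over time up to 120 min were quenched in ice-cold acetonitrile and centrifuged. Supernatant was diluted in 10 mM K2HPO4 pH 7.4 and run on C18 HPLC (K2HPO4:acetonitrile 62:38, 1 ml/min) with fluorescence detection (ex 380/em 540 nm). Data are mean ± SD.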

A short description of data set [6]: Stability test in PBS, MCF7 cell lysates and rat plasma. The class given is in vitro ADME. The following applies: 5 μM, 37℃. A digest of the protocol: as §2
The conditions of data set [7]: sodium phosphate (pH 7), 120 min; ref Tallman et al., 2005; cited from earlier work.
For data set [8] the following is noted: ref Kawato et al., 1991; cited from earlier work.

In general, pEC50 refers to −log10 of the EC50, conventionally taken in molar units. As to `CCc1c2c(nc3ccc(O)cc13)-c1cc3c(c(=O)n1C2)COC(=O)[C@]3(O)CC` [SN-38, 7-ethyl-10-hydroxy-camptothecin], the pEC50 in data set [1] was 6.61; in data set [2] (Mus musculus, CT26, 72 h), 4.76; in data set [3] it was 5.88. For the same molecule, in data set [2] (MTT assay, CT26 and HT29 (Fig. 2)), the “potency compared with irinotecan” value is on record as “much more potent than the parent compound irinotecan”. In data set [4], the “survived longer than the irinotecan-administered group” value is recorded as “at least 2 weeks”. The “proportion of the lactone form at 120 min” value in data set [5] (MCF7 lysates) is on record as “around 40%”; in data set [5] (PBS), “around 40%”; in data set [5] (all 3 conditions (PBS, MCF7 lysates, plasma)), 30-40%; in data set [5] (rat plasma), ~ 30%. The “initial proportion of the lactone form” value in data set [5] (early time points, all 3 conditions (PBS, MCF7 lysates, plasma), 5 μM) is listed as 80-90%. For the same molecule, in data set [6] (MCF7 lysates, up to 120 min), the “stability in MCF7 lysates” value is given as “rather unstable”. Further, the entries for the “compound remaining after 120 min” value in data set [6] (PBS) and in data set [6] (rat plasma) were roughly 80% and “about 60%”, respectively. Also, in data set [7], the “percentage of SN-38 lactone remaining” value is listed as “around 40%”. Besides, the “potency relative to irinotecan in terms of in vitro cytotoxicity” value in data set [8] was 100 fold.

In data set [4], `CCc1c2c(nc3ccc(OC(=O)N4CCC(N5CCCCC5)CC4)cc13)-c1cc3c(c(=O)n1C2)COC(=O)[C@]3(O)CC` [irinotecan] yielded a survival time of less than 28 days.
